Test results published in ChEMBL document CHEMBL1157070, “Polyhydroxysteroidal glycosides from the starfish Anthenea chinensis” (J Nat Prod, 2010).
Activity calls are given as the source filed them. The rule behind the calls is not given here.

Experiments:
[1] = tested on: K562; assay: Cytotoxicity against human K562 cells after 72 hrs by MTT assay; assay type: functional, cell-based; conditions: K562, 72 h
Summary of the method: (§1)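 MTT colorimetric read-out per a previously described method. K-562 (human leukemia) used 10-hydroxycamptothecine as positive control, U87MG (human spongioblastoma) used nimustine. IC50 read from dose-response curves as the concentration causing 50% reduction in absorption versus control cells. Mean of three independent experiments, triplicate wells per concentration.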

[2] = Cytotoxicity against human U87MG cells after 72 hrs by MTT assay; assay type: functional, cell-based, U-87MG ATCC; conditions: U-87 MG; summary of the method: as §1
[3] = tested on: Bel-7402; assay: Cytotoxicity against human Bel7402 cells after 72 hrs by SRB assay; assay type: functional, cell-based; conditions: Bel-7402, 72 h
Summary of the method: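 Human hepatoma BEL-7402 cells, sulforhodamine B protein stain per a reported method. Dose-response curves plotted; IC50 taken as the concentration giving 50% lower absorption than control cells. Means of three independent experiments, each concentration in triplicate wells. 10-Hydroxycamptothecine as positive control.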

[4] = target: Tubulin (Sus scrofa) (UniProt P02554+P02550); assay: Induction of pig brain tubulin polymerization at 10 ug/ml
Chain of Tubulin (Sus scrofa) (P02550 whole entry, looked up): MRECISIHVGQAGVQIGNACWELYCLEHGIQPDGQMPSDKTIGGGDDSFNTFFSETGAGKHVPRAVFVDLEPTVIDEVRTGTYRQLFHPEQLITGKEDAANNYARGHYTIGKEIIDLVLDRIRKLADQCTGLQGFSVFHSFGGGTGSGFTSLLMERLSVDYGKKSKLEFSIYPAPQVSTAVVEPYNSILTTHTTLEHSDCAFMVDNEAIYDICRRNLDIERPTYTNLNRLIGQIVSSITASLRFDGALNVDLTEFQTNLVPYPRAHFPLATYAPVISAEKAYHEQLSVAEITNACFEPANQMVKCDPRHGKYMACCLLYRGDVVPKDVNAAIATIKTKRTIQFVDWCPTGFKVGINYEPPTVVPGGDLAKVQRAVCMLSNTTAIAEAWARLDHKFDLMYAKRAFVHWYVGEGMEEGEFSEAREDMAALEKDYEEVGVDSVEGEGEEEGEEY
Chain of Tubulin (Sus scrofa) (P02554 whole entry, looked up): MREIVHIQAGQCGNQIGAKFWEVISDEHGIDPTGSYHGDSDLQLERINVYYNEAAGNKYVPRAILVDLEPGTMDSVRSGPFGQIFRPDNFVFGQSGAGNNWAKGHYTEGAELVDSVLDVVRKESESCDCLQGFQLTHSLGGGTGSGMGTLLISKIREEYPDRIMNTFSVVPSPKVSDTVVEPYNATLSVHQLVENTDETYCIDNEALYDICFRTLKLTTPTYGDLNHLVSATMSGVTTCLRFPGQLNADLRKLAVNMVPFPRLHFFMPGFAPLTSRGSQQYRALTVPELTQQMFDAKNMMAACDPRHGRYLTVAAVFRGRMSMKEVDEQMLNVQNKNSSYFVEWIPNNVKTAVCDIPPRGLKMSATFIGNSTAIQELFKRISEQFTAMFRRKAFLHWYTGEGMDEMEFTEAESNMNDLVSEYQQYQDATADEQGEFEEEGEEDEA

Row | Structure (SMILES) | IC50 [1] [µM] | IC50 [2] [µM] | IC50 [3] [µM] | Activity [4]
1 | CCC(CC[C@@H](C)[C@H]1[C@H](O[C@@H]2O[C@@H]([C@@H](O)COC)[C@H](O)[C@H]2O)CC2=C3[C@@H](O[C@@H]4O[C@@H]([C@@H](O)COC)[C@H](O)[C@H]4O)[C@@H](O)[C@H]4C[C@H](O)CC[C@]4(C)[C@H]3CC[C@@]21C)C(C)C (mixture of isomers) | 0.6 | 3.6 | 2.7 | 
2 | Cc1ncc(CNC(=O)N(CCCl)N=O)c(N)n1 [NIMUSTINE] |  | 0.84 |  | 
3 | CC[C@@]1(O)C(=O)OCc2c1cc1n(c2=O)Cc2cc3cc(O)ccc3nc2-1 [HYDROXYCAMPTOTHECIN] | 0.16 |  | 0.36 | 
4 | CCC(CC[C@@H](C)[C@H]1[C@H](O[C@@H]2O[C@@H]([C@@H](O)COC)[C@H](O[C@@H]3O[C@@H]([C@@H](O)COC)[C@H](O)[C@H]3O)[C@H]2O)CC2=C3[C@@H](O)[C@@H](O)[C@H]4C[C@H](O)CC[C@]4(C)[C@H]3CC[C@@]21C)C(C)C (mixture of isomers) | 2.8 | > 24.5 | 4.9 | inactive
5 | COC[C@H](O)[C@@H]1O[C@@H](O[C@@H]2[C@@H](O)[C@H](O[C@@H]3CC4=C5[C@@H](O)[C@@H](O)[C@H]6C[C@H](O)CC[C@]6(C)[C@H]5CC[C@]4(C)[C@H]3[C@H](C)CCCC(C)C)O[C@H]2[C@@H](O)COC)[C@H](O)[C@H]1O [ANTHENOSIDE E] | 6.1 | > 25.4 | 8.3 | inactive
6 | C=C(CC[C@@H](C)[C@H]1[C@H](O[C@@H]2O[C@@H]([C@@H](O)COC)[C@H](O[C@@H]3O[C@@H]([C@@H](O)COC)[C@H](O)[C@H]3O)[C@H]2O)CC2=C3[C@@H](O)[C@@H](O)[C@H]4C[C@H](O)CC[C@]4(C)[C@H]3CC[C@@]21C)C(C)C [ANTHENOSIDE G] | 4.6 | > 25.1 | 5.5 | inactive
